According to paper PMC4979564 (JCI insight, 2016):

Experiments:
[1] = system: anxiety-like behavior; assay: Elevated plus-maze test; format: in vivo, mouse
[2] = molecular target: iNOS (Mus musculus, UniProt P29477); format: cell-based; conditions: for concentration range of concentration-dependent inhibition of iNOS activity: extracts of RAW 264.7 macrophages treated with LPS + γ-interferon
How it was run: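 RAW 264.7 mouse macrophages (100,000 cells/well) primed 24 h with LPS (50 ng/ml) plus γ-interferon (10 ng/ml) to induce iNOS. Test compound was then added for 1 h. Activity was read with a fluorimetric cell-associated NOS detection kit per supplier's protocol. Diphenylene iodonium (1 mM) served as positive control. One-way ANOVA with Dunnett's test against LPS+γ-interferon control.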

[3] = molecular target: recombinant bovine eNOS (Bos taurus, UniProt P29473); assay: Radioisotopic eNOS activity assay; format: biochemical; conditions: recombinant eNOS enzyme
How it was run: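 Recombinant bovine eNOS was incubated with test compound. Activity was taken as the rate of conversion of [3H]L-arginine to [3H]L-citrulline, using a radioisotopic NOS assay kit per supplier's instructions. L-NNA (100 μM) served as positive control. One-way ANOVA with Dunnett's test.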

[4] = system: BDL-induced liver fibrosis; assay: Bile duct ligation; format: in vivo, mouse; conditions: for gene expression of fibrosis markers collagen-1, Tgfβ1, αSma, Timp1: wild-type mice with BDL; for progression of established BDL-induced liver fibrosis: treatment started on day 6 after BDL
[5] = molecular target: T1, CB1R (Mus musculus, UniProt P47746); assay: [35S]GTPγS-binding assay; format: biochemical; conditions: no agonist
[6] = Tissue distribution by LC-MS/MS after oral dosing; format: in vivo, mouse
[7] = Plasma ALT and AST after 28-day chronic oral administration; format: in vivo, mouse; conditions: for plasma ALT / plasma AST: 28-day chronic oral
How it was run: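 Mice received test compound by daily oral gavage. Blood was collected at sacrifice, and serum ALT and AST were measured on an automated clinical chemistry analyzer.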

[8] = system: Caco-2; assay: Caco-2 permeability assay; format: in vitro ADME
[9] = molecular target: T1, CB1R; assay: Brain CB1R occupancy by CB1R PET; format: in vivo; conditions: acute or chronic treatment, 3–30 mg/kg
[10] = molecular target: T1, CB1R; assay: Upper GI motility assay; format: in vivo
[11] = Pharmacokinetics in Sprague-Dawley rats; format: in vivo, rat
[12] = Pharmacokinetics in mice; format: in vivo, mouse; conditions: oral
[13] = Liver microsomal stability assay; format: in vitro ADME; conditions: mouse, rat, or human liver microsomes, 1 hour at 37°C
[14] = 2-strain Ames test for in vitro genotoxicity; conditions: up to 125 μg/ml
[15] = molecular target: hERG (Homo sapiens, UniProt Q12809); assay: hERG K+ current inhibition; format: biochemical; conditions: read-out: IC50 for inhibition of the K+ current mediated by hERG; in vitro
[16] = molecular target: CB1R (Homo sapiens, UniProt P21554); assay: Safety screen; format: binding; conditions: 1 μM
[17] = system: κ opioid receptor; assay: Safety screen; format: binding; conditions: 1 μM
[18] = system: CCl4-induced liver fibrosis; assay: CCl4-induced liver fibrosis; format: in vivo, mouse; conditions: 3 mg/kg/d for 4 weeks with CCl4 twice weekly
[19] = system: CB2R; conditions: binding, CHO-K1 membranes

T1 sequence (P47746 whole entry): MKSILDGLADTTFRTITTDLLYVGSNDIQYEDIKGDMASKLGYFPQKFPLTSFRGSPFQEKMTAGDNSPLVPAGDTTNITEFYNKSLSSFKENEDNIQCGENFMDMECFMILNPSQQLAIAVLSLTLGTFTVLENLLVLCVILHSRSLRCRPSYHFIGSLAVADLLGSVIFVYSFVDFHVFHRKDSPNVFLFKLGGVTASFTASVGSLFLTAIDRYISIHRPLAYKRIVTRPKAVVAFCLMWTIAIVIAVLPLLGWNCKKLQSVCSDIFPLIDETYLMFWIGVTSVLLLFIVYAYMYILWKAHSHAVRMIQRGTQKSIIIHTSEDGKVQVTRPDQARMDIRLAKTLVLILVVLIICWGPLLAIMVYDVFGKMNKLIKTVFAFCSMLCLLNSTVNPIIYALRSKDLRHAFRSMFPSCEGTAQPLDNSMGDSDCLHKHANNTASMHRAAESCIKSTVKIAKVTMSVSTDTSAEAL
CB1R (Homo sapiens, UniProt P21554), sequence (P21554 whole entry): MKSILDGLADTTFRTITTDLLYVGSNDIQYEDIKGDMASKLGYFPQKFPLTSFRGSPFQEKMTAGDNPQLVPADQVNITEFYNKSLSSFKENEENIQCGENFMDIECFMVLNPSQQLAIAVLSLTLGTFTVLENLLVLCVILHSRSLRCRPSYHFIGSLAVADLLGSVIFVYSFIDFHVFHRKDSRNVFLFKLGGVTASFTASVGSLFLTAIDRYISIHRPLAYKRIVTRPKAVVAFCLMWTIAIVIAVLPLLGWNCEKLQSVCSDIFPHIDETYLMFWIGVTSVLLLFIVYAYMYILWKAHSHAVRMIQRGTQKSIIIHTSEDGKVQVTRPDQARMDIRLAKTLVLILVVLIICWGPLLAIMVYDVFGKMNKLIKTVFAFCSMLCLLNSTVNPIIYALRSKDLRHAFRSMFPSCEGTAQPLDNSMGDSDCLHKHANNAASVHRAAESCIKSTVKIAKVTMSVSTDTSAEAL
hERG, sequence (Q12809 whole entry): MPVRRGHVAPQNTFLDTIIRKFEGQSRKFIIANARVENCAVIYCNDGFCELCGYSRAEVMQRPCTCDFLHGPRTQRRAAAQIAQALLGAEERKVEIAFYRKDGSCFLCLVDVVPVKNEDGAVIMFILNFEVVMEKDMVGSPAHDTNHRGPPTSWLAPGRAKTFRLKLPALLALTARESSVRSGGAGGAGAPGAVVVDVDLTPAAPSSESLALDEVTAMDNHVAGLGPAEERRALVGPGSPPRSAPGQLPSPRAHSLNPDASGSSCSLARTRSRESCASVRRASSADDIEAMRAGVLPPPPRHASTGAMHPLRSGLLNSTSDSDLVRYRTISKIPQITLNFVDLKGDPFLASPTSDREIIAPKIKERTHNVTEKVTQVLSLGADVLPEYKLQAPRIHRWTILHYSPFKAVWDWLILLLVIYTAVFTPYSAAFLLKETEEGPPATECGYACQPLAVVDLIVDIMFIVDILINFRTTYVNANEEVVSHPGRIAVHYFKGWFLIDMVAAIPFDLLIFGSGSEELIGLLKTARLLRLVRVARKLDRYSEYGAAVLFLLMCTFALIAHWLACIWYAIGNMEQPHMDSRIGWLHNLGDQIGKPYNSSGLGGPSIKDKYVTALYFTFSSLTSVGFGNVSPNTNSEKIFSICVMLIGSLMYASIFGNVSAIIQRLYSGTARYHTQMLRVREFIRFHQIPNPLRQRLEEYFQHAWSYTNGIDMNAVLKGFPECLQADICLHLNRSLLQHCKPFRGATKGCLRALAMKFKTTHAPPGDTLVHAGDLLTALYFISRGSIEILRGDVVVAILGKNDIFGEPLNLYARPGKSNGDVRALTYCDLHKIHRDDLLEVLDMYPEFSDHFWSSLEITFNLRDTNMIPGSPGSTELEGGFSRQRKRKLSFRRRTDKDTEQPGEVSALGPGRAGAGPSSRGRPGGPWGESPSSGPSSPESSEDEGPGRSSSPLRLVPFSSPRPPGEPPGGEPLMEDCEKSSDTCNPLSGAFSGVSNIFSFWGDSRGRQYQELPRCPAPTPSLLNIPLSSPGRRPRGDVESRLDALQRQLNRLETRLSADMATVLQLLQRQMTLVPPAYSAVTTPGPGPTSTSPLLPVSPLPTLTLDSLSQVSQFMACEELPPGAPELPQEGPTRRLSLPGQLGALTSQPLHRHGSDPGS

Which “anxiety-like behavior in the elevated plus maze” value ([1]; 3 mg/kg) does the source give for Cc1c(C(=O)NN2CCCCC2)nn(-c2ccc(Cl)cc2Cl)c1-c1ccc(Cl)cc1 [rimonabant, reference compound] here?
The value was “caused pronounced anxiety”.

What about the “inhibition of iNOS activity” value ([2]; up to 100 μM) of the same molecule?
Its value is “did not inhibit iNOS”.

What about the “effect on eNOS activity” value [3] of the same molecule?
The value was “Lack of effect”.

What about the “BDL-induced increase in hepatic iNOS gene expression” value ([4]; 3 mg/kg/d oral) of the same molecule?
Its value is “only partially reduced”.

What about the “BDL-induced increase in hepatic iNOS protein (immunostaining)” value ([4]; 3 mg/kg/d oral) of the same molecule?
The value was “did not affect”.

What about the “BDL-induced increase in iNOS function (hepatic iNOS enzyme activity, protein nitrosylation)” value ([4]; 3 mg/kg/d oral) of the same molecule?
The value was “no significant effect”.

And the “gene expression of fibrosis markers collagen-1, Tgfβ1, αSma, Timp1” value ([4]; 3 mg/kg/d oral)?
The value was “significantly reduced”.

For CC(=N)NCc1cccc(CN)c1 [1400W, reference compound], which “progression of established BDL-induced liver fibrosis” value ([4]; 10 mg/kg daily) is on record?
Its value is “attenuated fibrosis to the same extent as rimonabant”.

For CC(=N)N [acetamidine], which “concentration range of concentration-dependent inhibition of iNOS activity” value [2] is on record?
The value was 1 to 10 µM.

And the “effect on eNOS activity” value [3]?
Its value is “unaffected”.

Which results are given for C/C(N)=N\C(=N/S(=O)(=O)c1ccc(C(F)(F)F)cc1)N1C[C@H](c2ccccc2)C(c2ccc(Cl)cc2)=N1 [MRI-1867]?
GTPγS binding in the absence of an agonist (inverse agonism) [5]: concentration-dependent decreases in GTPγS binding; unbound drug concentrations in the brain ([6]; 10 times higher dose (30 mg/kg), acute or chronic oral, 1 hour after dose): 0.9 to 1.2 nM; brain/plasma Cmax ratio ([6]; acute or 28-day chronic oral administration, 3 mg/kg): ~ 3%; brain concentration of unbound drug ([6]; acute or chronic oral dosing, 3 mg/kg, 1 hour after dose): 0.2 to 0.3 nM; brain penetrance and brain CB1R occupancy in mdr1α−/− mice ([6]; mdr1α−/− mice): marked increase; accumulation in the liver ([6]; oral dosing): accumulated highly in the liver; hepatotoxicity ([7]; 28-day chronic oral doses of 3 or 30 mg/kg): no hepatotoxicity; plasma ALT ([7]; 3 mg/kg): 31.8 ± 4.8 U/l; plasma AST ([7]; 3 mg/kg): 44.0 ± 6.1 U/l; plasma ALT ([7]; 30 mg/kg): 26.2 ± 3.4 U/l; plasma AST ([7]; 30 mg/kg): 36.2 ± 1.2 U/l; efflux ratio [8]: 2.5; displacement of a CB1R PET ligand in brain [9]: failed to cause significant displacement; anxiety-like behavior in the elevated plus maze ([1]; doses up to 30 mg/kg): did not induce anxiety-like behavior; reversal of inhibition of upper GI motility caused by CB1R agonist arachidonoyl 2-chloroethylamide ([10]; 10 mg/kg agonist): dose-dependently reversed; upper GI motility (inverse agonism) ([10]; oral doses of 3–10 mg/kg, control mice, no effect in CBr1−/− mice): significantly increased upper GI motility; concentration range of concentration-dependent inhibition of iNOS activity [2]: 1 to 10 µM; effect on eNOS activity [3]: unaffected; oral bioavailability ([11]; AUC oral gavage versus intravenous, 3 mg/kg, Sprague-Dawley rats): 81%; Plasma t1/2 ([11]; oral, rats): ~ 4 hours; Plasma t1/2 [12]: ~ 4 hours; compound remaining unmetabolized [13]: 46%–62%; Ames test genotoxicity [14]: negative; IC50 [15]: 5.1 µM; displacement at CB1R [16]: 93%; displacement at κ opioid receptor [17]: 61%; BDL-induced increase in hepatic iNOS gene expression ([4]; 3 mg/kg/d oral): completely prevented; BDL-induced increase in hepatic iNOS protein (immunostaining) ([4]; 3 mg/kg/d oral): completely prevented; BDL-induced increase in iNOS function (hepatic iNOS enzyme activity, protein nitrosylation) ([4]; 3 mg/kg/d oral): completely prevented; macrophage infiltration, hepatocyte apoptosis and elevated Ccl2 after BDL ([4]; 3 mg/kg/d oral): more effectively suppressed; BDL-induced fibrosis in cnr1−/− mice ([4]; cnr1−/− mice, 3 mg/kg/d oral): further attenuated; progression of established BDL-induced liver fibrosis ([4]; 3 mg/kg/d oral): completely arrest the progression; gene expression of fibrosis markers collagen-1, Tgfβ1, αSma, Timp1 ([4]; 3 mg/kg/d oral): significantly reduced; BDL-induced ductular proliferation ([4]; wild-type mice, 3 mg/kg/d oral): attenuated significantly more effectively; CCl4-induced fibrosis (Sirius red, Hyp content, fibrogenic gene expression, iNOS protein) [18]: attenuated significantly more; selectivity for CB1R over CB2R [19]: > 500 fold
